Experimental data taken from ChEMBL document CHEMBL3608246, “Novel benzidine and diaminofluorene prolinamide derivatives as potent hepatitis C virus NS5A inhibitors” (Eur J Med Chem, 2015).
pEC50: −log10 of the molar value.

Assays:
Hepatitis C virus [1] = experiment: Antiviral activity against HCV genotype 2a JFH5a infected in human Huh7.5.1 cells transfected with JFH5a-Rluc-ad34 assessed as reduction in virus proliferation by luciferase reporter gene assay; assay type: functional, cell-based, Hepacivirus hominis, Huh-7
Hepatitis C virus [2] = experiment: Antiviral activity against HCV genotype 1b NK/R2AN infected in human Huh7.5.1 cells assessed as reduction in virus replication by luciferase reporter gene assay; assay type: functional, organism-based, Hepacivirus hominis, subtype 1b NK/R2AN, Huh-7
[3] = Cytotoxicity against human Huh7.5.1 cells; assay type: cell-based, Huh-7
Salmonella typhimurium = experiment: Genotoxicity in Salmonella typhimurium TA98 assessed as induction of revertant colonies at 1 ug/plate in absence of S9 mix by Ames test relative untreated control; assay type: toxicity, organism-based; conditions: salmonella enterica subsp. enterica serovar typhimurium
hERG (KCNH2) = hERG (KCNH2) (Homo sapiens, UniProt Q12809); experiment: Inhibition of human ERG at 10 uM by fluorescence polarization assay based ligand binding assay
[4] = Stability in rat plasma assessed as compound remaining t 100 uM after 0.5 hrs by LC-MS/MS method; assay type: ADME, cell-free; conditions: read-out: Stability
How it was run: (§1)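 Rat plasma pre-warmed 5 min at 37 °C, mixed with test compound from 100 µM stock (3 into 297 parts), incubated at 37 °C; sampled at 0, 15, 30, 60, 120 min, acetonitrile-precipitated, centrifuged 10 min, supernatant analysed by LC-MS/MS.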

[5] = Stability in rat plasma assessed as compound remaining at 100 uM after 1 hr by LC-MS/MS method; assay type: ADME, cell-free; conditions: read-out: Stability; how it was run: as §1
[6] = Stability in rat plasma assessed as compound remaining at 100 uM after 2 hrs by LC-MS/MS method; assay type: ADME, cell-free; conditions: read-out: Stability; how it was run: as §1
[7] = Stability in human liver microsomes assessed as compound remaining at 1 uM after 0.5 hrs by LC-MS/MS method; assay type: ADME; conditions: read-out: Stability
How it was run: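 Pooled human liver microsomal fraction with β-NADPH, compound at 1 µM, incubated over 30 min; remaining compound in supernatant quantified by LC-MS/MS.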

Cytochrome P450 1A2 = target: T1, Cytochrome P450 1A2 (Homo sapiens, UniProt P05177); experiment: Inhibition of human CYP1A2 by luminometry; assay type: ADME
T1 sequence (P05177 whole entry): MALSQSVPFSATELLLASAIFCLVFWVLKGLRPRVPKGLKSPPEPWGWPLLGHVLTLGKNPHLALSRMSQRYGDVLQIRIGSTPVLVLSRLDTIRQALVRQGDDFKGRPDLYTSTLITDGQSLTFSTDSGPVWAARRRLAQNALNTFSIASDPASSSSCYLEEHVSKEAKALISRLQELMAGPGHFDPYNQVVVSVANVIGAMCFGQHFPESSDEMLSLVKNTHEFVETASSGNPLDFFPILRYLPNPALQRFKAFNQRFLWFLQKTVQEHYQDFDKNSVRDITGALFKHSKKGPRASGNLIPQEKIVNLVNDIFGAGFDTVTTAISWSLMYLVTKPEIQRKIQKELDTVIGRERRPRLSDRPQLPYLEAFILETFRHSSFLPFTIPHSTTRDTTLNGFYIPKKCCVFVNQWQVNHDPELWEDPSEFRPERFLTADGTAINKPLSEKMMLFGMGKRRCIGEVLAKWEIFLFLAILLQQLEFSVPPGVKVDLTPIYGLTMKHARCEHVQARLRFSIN
How it was run: (§2)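 Human CYP1A2, 2C9, 2C19, 2D6 and 3A4 inhibition by P450-Glo luminescent assay per kit protocol; compounds at 100, 50, 10, 5, 1, 0.1 and 0.01 µM; luminometer read-out.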

Cytochrome P450 2C9 = Cytochrome P450 2C9 (Homo sapiens, UniProt P11712); experiment: Inhibition of human CYP2C9 by luminometry; assay type: ADME; how it was run: as §2
Cytochrome P450 2D6 = Cytochrome P450 2D6 (Homo sapiens, UniProt P10635); experiment: Inhibition of human CYP2D6 by luminometry; assay type: ADME; how it was run: as §2
Cytochrome P450 2C19 = Cytochrome P450 2C19 (Homo sapiens, UniProt P33261); experiment: Inhibition of human CYP2C19 by luminometry; assay type: ADME; how it was run: as §2
Cytochrome P450 3A4 = Cytochrome P450 3A4 (Homo sapiens, UniProt P08684); experiment: Inhibition of human CYP3A4 by luminometry; assay type: ADME; how it was run: as §2
[8] = Half life in Sprague-Dawley rat at 10 mg/kg, po by LC/MS/MS method; assay type: ADME, organism-based; conditions: in vivo
How it was run: (§3)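 Sprague-Dawley rats, 2 male and 1 female per compound per route, parallel design. Vehicle 5% DMSO, 10% solutol, 85% HPBCD; IV 5 mg/kg bolus via tail vein, oral 10 mg/kg. Blood into K2-EDTA tubes at several time points, centrifuged, plasma analysed by LC/MS/MS; non-compartmental analysis.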

[9] = Oral bioavailability in Sprague-Dawley rat at 10 mg/kg by LC/MS/MS method; assay type: ADME, organism-based; conditions: in vivo; how it was run: as §3
[10] = Half life in Sprague-Dawley rat at 5 mg/kg, iv by LC/MS/MS method; assay type: ADME, organism-based; conditions: in vivo; how it was run: as §3
[11] = Hepatitis C virus, genotype 2a JFH5a, Huh-7
[12] = Hepatitis C virus, subtype 1b NK/R2AN, Huh-7

Sequence of Cytochrome P450 2D6 (P10635 whole entry): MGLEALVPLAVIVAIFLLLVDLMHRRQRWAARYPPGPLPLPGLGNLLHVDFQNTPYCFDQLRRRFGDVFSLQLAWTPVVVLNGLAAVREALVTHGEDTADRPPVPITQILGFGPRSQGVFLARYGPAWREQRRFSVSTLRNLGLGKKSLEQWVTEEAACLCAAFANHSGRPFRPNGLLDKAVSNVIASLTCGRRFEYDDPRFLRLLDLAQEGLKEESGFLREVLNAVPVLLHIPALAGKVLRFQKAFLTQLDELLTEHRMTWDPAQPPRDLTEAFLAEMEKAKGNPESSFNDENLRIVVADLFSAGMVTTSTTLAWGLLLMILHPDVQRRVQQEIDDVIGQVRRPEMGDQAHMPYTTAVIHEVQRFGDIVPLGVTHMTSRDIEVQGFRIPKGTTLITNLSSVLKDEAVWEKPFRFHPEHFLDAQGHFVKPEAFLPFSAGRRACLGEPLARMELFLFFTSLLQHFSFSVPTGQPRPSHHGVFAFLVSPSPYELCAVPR
Sequence of Cytochrome P450 2C9 (P11712 whole entry): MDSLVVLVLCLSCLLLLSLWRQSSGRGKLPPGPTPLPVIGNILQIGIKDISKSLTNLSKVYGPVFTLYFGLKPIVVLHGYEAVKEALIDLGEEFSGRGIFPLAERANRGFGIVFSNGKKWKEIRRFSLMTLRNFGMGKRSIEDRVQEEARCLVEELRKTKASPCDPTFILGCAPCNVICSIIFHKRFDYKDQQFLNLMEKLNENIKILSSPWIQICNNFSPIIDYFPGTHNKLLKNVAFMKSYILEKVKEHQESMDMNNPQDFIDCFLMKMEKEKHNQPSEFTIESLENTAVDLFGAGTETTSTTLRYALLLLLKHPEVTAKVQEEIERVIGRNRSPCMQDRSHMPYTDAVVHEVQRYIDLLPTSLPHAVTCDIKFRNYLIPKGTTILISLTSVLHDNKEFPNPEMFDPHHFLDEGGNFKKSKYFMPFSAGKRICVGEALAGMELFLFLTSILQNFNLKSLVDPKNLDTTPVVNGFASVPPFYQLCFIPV
Sequence of hERG (KCNH2) (Q12809 whole entry): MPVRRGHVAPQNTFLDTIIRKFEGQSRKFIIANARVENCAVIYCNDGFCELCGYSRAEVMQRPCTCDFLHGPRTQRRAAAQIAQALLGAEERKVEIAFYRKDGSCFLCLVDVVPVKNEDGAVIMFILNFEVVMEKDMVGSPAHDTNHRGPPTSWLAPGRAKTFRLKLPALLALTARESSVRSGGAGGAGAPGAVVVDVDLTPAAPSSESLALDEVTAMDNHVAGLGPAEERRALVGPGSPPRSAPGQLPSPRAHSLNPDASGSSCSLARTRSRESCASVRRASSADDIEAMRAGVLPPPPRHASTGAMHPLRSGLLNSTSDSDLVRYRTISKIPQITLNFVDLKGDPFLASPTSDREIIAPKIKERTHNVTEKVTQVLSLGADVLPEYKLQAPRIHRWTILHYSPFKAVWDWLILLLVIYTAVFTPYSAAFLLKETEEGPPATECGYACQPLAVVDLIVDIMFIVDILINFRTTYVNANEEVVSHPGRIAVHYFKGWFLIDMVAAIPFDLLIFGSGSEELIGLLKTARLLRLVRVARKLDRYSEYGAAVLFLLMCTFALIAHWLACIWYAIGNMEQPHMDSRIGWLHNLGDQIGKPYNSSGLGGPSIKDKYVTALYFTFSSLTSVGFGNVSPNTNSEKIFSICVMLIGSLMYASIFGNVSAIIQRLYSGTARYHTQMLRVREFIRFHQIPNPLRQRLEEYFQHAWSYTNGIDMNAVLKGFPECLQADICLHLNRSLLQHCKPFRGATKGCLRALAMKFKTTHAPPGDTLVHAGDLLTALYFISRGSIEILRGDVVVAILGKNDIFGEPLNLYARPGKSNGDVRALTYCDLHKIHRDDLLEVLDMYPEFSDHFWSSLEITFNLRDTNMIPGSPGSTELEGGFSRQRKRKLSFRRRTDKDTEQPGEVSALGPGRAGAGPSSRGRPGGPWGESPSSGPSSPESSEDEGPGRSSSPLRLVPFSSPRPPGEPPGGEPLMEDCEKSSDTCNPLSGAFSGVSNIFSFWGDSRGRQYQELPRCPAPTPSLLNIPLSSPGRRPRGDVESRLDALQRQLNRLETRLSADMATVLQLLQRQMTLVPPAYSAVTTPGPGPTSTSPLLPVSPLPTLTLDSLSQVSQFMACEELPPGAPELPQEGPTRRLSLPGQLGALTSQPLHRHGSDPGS
Sequence of Cytochrome P450 3A4 (P08684 whole entry): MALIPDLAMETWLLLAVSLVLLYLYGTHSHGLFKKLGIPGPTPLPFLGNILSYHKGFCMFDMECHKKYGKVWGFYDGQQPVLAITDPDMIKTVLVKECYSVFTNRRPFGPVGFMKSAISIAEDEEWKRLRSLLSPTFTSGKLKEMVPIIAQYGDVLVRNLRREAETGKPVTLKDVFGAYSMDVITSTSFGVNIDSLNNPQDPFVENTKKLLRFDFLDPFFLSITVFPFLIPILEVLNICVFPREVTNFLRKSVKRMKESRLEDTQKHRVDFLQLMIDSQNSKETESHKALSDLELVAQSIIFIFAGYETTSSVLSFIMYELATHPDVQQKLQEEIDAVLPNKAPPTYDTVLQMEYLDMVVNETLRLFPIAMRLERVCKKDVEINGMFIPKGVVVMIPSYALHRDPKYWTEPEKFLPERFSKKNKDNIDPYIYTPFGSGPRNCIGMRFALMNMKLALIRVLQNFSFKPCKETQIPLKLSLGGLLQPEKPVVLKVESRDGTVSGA
Sequence of Cytochrome P450 2C19 (P33261 whole entry): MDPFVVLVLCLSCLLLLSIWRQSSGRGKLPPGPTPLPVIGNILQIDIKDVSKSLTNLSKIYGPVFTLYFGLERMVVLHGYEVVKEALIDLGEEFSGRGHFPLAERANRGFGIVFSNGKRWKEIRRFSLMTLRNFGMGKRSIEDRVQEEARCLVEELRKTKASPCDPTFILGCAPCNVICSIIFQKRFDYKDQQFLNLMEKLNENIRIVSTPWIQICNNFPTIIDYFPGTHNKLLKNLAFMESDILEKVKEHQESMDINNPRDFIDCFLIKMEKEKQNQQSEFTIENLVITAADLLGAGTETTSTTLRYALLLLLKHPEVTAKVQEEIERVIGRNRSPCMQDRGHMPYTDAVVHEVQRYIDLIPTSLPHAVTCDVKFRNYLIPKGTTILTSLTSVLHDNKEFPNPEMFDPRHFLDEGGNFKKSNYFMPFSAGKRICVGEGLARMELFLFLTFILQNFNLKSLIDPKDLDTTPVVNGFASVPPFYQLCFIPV

| SMILES | pEC50 (Hepatitis C virus [2]; [12]) | pEC50 (Hepatitis C virus [1]; [11]) | CC50 [3] [nM] | also measured |
| --- | --- | --- | --- | --- |
| COC(=O)N[C@@H](C(=O)N1CCC[C@@H]1C(=O)Nc1ccc(-c2ccc(NC(=O)[C@H]3CCCN3C(=O)[C@H](NC(=O)OC)c3ccccc3)cc2)cc1)c1ccccc1 | 7.08 | 5.75 | > 25000 | – |
| O=[N+]([O-])c1ccc2c(c1)Cc1ccccc1-2 [2-NITROFLUORENE] | – | – | – | fold change (FC) (Salmonella typhimurium): 10.2 |
| COC(=O)N[C@@H](C(=O)N1CCC[C@@]1(C)C(=O)Nc1ccc(-c2ccc(NC(=O)[C@]3(C)CCCN3C(=O)[C@H](NC(=O)OC)c3ccccc3)cc2)cc1)c1ccccc1 | 8.66 | 8.48 | > 25000 | – |
| COC(=O)N[C@@H](C(=O)N1CCC[C@H]1C(=O)Nc1ccc(-c2ccc(NC(=O)[C@@H]3CCCN3C(=O)[C@H](NC(=O)OC)c3ccccc3)cc2C(F)(F)F)c(C(F)(F)F)c1)c1ccccc1 (stereo in doubt; form 3) | – | – | – | pEC50 (Hepatitis C virus [1]; huh-7): 7.61; pEC50 (Hepatitis C virus [2]; huh-7): 8.62 |
| COC(=O)N[C@@H](C(=O)N1CCCC[C@H]1C(=O)Nc1ccc(-c2ccc(NC(=O)[C@@H]3CCCCN3C(=O)[C@H](NC(=O)OC)c3ccccc3)cc2)cc1)c1ccccc1 | 8.68 | 6.74 | > 25000 | – |
| COC(=O)N[C@@H](C(=O)N1CCC[C@H]1C(=O)Nc1ccc(-c2ccc(NC(=O)[C@@H]3CCCN3C(=O)[C@H](NC(=O)OC)c3ccccc3)cc2C(F)(F)F)c(C(F)(F)F)c1)c1ccccc1 (stereo in doubt; form 2) | – | – | > 25000 | pEC50 (Hepatitis C virus [1]; huh-7): 6.48; pEC50 (Hepatitis C virus [2]; huh-7): 7.55 |

More lines, in order of rising pEC50 (Hepatitis C virus [2]; [12]), values ahead:

| pEC50 (Hepatitis C virus [2]; [12]) | SMILES | pEC50 (Hepatitis C virus [1]; [11]) | CC50 [3] [nM] | also measured |
| --- | --- | --- | --- | --- |
| 10.57 | COC(=O)N[C@@H](C(=O)N1CSC[C@H]1C(=O)Nc1ccc(-c2ccc(NC(=O)[C@@H]3CSCN3C(=O)[C@H](NC(=O)OC)c3ccccc3)cc2)cc1)c1ccccc1 | 7.81 | > 25000 | – |
| 11.05 | COC(=O)N[C@@H](C(=O)N1CCC[C@H]1C(=O)Nc1ccc2c(c1)Cc1cc(NC(=O)[C@@H]3CCCN3C(=O)[C@H](NC(=O)OC)c3ccccc3)ccc1-2)c1ccccc1 | 8.25 | > 25000 | – |
| 11.15 | COC(=O)N[C@@H](C(=O)N1CCC[C@H]1C(=O)Nc1ccc(-c2ccc(NC(=O)[C@@H]3CCCN3C(=O)[C@H](NC(=O)OC)c3ccccc3)cc2Br)c(Br)c1)c1ccccc1 | 11.00 | > 25000 | – |
| 11.15 | COC(=O)N[C@@H](C(=O)N1CCC[C@H]1C(=O)Nc1ccc(-c2ccc(NC(=O)[C@@H]3CCCN3C(=O)[C@H](NC(=O)OC)c3ccccc3)cc2Cl)c(Cl)c1)c1ccccc1 | 11.00 | > 25000 | inhibition at 10 µM (hERG (KCNH2)): 5.8%; remaining at 0.5 h, 100 µM [4]: 72%; remaining at 1 h, 100 µM [5]: 75%; remaining at 2 h, 100 µM [6]: 70%; remaining at 0.5 h, 1 µM [7]: 96%; pEC50 (Cytochrome P450 1A2): 4.62; pEC50 (Cytochrome P450 2C9): 6.94; pEC50 (Cytochrome P450 2D6): 4.39; pEC50 (Cytochrome P450 2C19): 5.98; pEC50 (Cytochrome P450 3A4): 5.40; half-life [8]: 6.37 h; bioavailability [9]: 4.99%; half-life [10]: 1.55 h |
